# From publication PMC5900333 (ACS Medicinal Chemistry Letters, 2018)
# Experiments:
# [1] = molecular target: rabbit fast skeletal muscle myofibrils (Oryctolagus cuniculus, UniProt P02586+P02641+P02643); experiment: Fast skeletal myofibril ATPase assay; type: biochemical; conditions: 14 vs 13; 25 vs bromo 14
# Summary of the method: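 Rabbit fast skeletal muscle myofibrils; the read-out is the rate of ATP hydrolysis. The assay runs at a calcium level of 25% of that giving a maximal response in control preparations. AC40 is the test compound concentration that raises myofibril ATPase activity by 40%. Experiments were run in duplicate, and the fold potency change is taken from the AC40 values.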
# [2] = system: PT-EAMG (passive transfer experimental autoimmune myasthenia gravis) rat model; conditions: rats treated with anti-nAchRα antibody; cited from earlier work
# tibialis anterior = conditions: healthy humans, nerve stimulation; cited from earlier work
# [3] = In vivo clearance across nonclinical species vs hepatic blood flow
# CYP1A2 = molecular target: T1, CYP1A2 (Homo sapiens, UniProt P05177); experiment: Cytochrome P450 inhibition and time-dependent inhibition; type: in vitro ADME; conditions: liver microsomes, probe phenacetin
# T1 sequence (P05177 1-516): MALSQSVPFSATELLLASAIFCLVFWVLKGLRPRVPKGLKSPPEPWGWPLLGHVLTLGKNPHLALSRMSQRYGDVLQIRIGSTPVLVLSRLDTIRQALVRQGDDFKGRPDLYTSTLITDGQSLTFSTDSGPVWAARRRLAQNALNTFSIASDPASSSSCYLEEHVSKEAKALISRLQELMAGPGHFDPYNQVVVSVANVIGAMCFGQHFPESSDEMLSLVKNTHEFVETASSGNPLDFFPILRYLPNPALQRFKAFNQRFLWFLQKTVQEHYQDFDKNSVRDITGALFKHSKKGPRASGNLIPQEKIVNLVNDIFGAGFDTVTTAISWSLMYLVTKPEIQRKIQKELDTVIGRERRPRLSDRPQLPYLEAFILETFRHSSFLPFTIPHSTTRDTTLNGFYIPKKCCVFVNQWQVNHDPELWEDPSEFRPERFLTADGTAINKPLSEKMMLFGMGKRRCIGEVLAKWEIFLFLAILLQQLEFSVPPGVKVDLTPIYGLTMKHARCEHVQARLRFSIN
# Rat pharmacokinetics = conditions: both, Sprague-Dawley, in vivo, iv
# B6SJL-SOD1^G93A mouse = conditions: B6SJL-SOD1G93A mice, single dose; cited from earlier work
# [4] = ALS patients taking both 25 and Riluzole; cited from earlier work
# patients with ALS = conditions: Phase 3, patients with ALS; ref VITALITY-ALS, NCT02496767; cited from earlier work
# [5] = Microsomal turnover, human; type: in vitro ADME
# [6] = system: extensor digitorum longus (EDL) muscle; experiment: In situ EDL muscle force; type: in vivo; conditions: rat, systemic infusion, submaximal stimulation rates
# Microsomal turnover, rat = type: in vitro ADME
# Mouse pharmacokinetics = conditions: in vivo, iv, 1 mg/kg
# rabbit fast skeletal muscle myofibrils, sequence (P02586 2-160 limits assumed): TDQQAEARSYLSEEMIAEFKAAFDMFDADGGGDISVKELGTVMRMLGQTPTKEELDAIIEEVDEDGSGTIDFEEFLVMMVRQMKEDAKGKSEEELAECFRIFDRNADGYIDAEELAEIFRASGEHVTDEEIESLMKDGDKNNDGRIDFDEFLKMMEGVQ
# rabbit fast skeletal muscle myofibrils, sequence (P02643 2-182 limits assumed): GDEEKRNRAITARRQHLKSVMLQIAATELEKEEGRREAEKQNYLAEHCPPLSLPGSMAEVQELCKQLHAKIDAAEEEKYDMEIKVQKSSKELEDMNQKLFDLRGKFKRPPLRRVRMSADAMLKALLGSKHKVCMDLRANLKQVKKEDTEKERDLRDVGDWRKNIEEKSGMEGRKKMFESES
# rabbit fast skeletal muscle myofibrils, sequence (P02641 2-279 limits assumed): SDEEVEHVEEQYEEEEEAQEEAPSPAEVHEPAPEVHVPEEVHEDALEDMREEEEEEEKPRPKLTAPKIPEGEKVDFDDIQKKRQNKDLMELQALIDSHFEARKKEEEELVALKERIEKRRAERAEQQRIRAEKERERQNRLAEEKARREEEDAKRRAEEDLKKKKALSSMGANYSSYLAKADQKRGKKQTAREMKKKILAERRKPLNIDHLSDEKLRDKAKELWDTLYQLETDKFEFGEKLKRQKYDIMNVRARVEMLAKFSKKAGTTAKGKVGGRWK
fold improvement in biochemical potency over comparator [1],in vivo clearance as share of hepatic blood flow [3],IC50 shift at 30 min (CYP1A2),clearance (Rat pharmacokinetics),clearance (Rat pharmacokinetics; 1 mg/kg),"Re (h), ratio of extraction in microsomes [5]","Re (r), ratio of extraction in microsomes (Microsomal turnover, rat)",clearance (Mouse pharmacokinetics),Compound,grip strength [2],force produced by the tibialis anterior (tibialis anterior),muscle function and performance in ALS mouse model (B6SJL-SOD1^G93A mouse),drug-drug interaction: change of Riluzole concentrations [4],primary end point: change from baseline in slow vital capacity (SVC) at 24 weeks (patients with ALS),in situ EDL muscle force [6],in situ EDL muscle force ([6]; listed as tirasemtiv)
3 fold,less than 15 % of hepatic blood flow,> 3,2.6 mL/min/kg,2.6 mL/min/kg,<0.21,0.26,13.9 mL/min/kg,"C#Cc1cnc2nc(O)n(C(CC)CC)c2n1 [Compound 25, tirasemtiv]",increased grip strength,"increased force produced by the tibialis anterior in a dose-, concentration-, and frequency-dependent manner","significantly increased submaximal isometric force, forelimb grip strength, grid hang time, and rotarod performance",approximate doubling of Riluzole concentrations,did not meet its primary end point,"rapid, dose-dependent increases in muscle force at submaximal stimulation rates",concentration-dependent improvement in muscle force production in situ
3 fold,,,,19 mL/min/kg,,,,CCC(CC)n1c(=O)[nH]c2ncc(Br)nc21 [Compound 14],,,,,,,
,,,,7.7 mL/min/kg,,,,CCC(CC)n1c(=O)[nH]c2ncc(Cl)nc21 [Compound 21],,,,,,,
